# STEP inh = blocks human striatal-enriched tyrosine phosphatase; inhibition, % at 20 µM; recombinant STEP, OMFP fluorogenic substrate, fluorescence; P54829; 0.25% of 360,000 active; AID 588621;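 active = inhibition at 20 µM, scaled per plate between control wells, above about 37%, limit read from the data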;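 note: 0% = DMSO with enzyme and substrate and 100% = substrate only without enzyme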
#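 System: STEP phosphatase, cell-free reaction; Buffer or medium: Bis-Tris pH 6.0 buffer with DTT, detergent; Incubation: 20 min at room temperature, dark; Measured by: fluorescence, 480/540 nm.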
# SUMO1-SIM PPI = modulators of human SUMO1-mediated protein-protein interactions. SUMO1 binding to a labelled peptide, TR-FRET, 1 h. 0.33% of 360,000 active. inhibition, % at 20 µM. P63165; in the data active = inhibition above about 37%
# FAS TE block = blocks the thioesterase domain of human fatty acid synthase. recombinant FAS-TE, OMFH fluorogenic substrate, fluorescence endpoint. inhibition, % at 15 µM. 0.67% of 360,000 active. AID 602261;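 active = compounds whose normalised, plate-corrected inhibition of enzyme fluorescence in the single-dose primary screen is 50% or more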;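 note: 0% = DMSO with enzyme and 100% = substrate without enzyme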
# Scp1 inh = Scp-1 (human) phosphatase inhibition. inhibition, % at 20 µM. Recombinant Scp1, phosphopeptide, malachite green phosphate absorbance. Q9GZU7. 0.88% of 340,000 active;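 active = inhibition above about 50% at 20 µM, limit read from the data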;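 note: plate controls were DMSO wells with enzyme for no effect and wells lacking enzyme for full effect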
#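 System: SCP-1 catalytic domain; Reagent: Phospho 17-mer peptide substrate; Doses: one concentration, 20 µM, with 1.0% DMSO; Incubation: 45 min room-temperature reaction, 5 min colour, 30 min stabiliser; Signal: Phosphate-binding colour reagent, absorbance read at 630 nm.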
# LMPTP inh = blocks human LMPTP phosphatase; P24666; recombinant LMPTP-A, OMFP fluorogenic substrate, fluorescence intensity; inhibition, % at 20 µM; 0.22% of 360,000 active; AID 651560;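 active = compounds that cut the enzyme signal by at least half of the control window in the single-dose screen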;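 note: plate controls were DMSO wells with enzyme plus substrate for no effect and substrate without enzyme for full effect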
#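 Test system – LMPTP-A phosphatase enzyme · Quantity – 0.625 nM LMPTP-A final · Reagent – OMFP substrate, 400 µM final · Dosing – one test concentration per compound, 20 µM, with 3% DMSO overall · Timing – 50 min enzyme reaction at room temperature, protected from light · Detection – fluorescence intensity · Controls – substrate-only low control, DMSO enzyme-plus-substrate high control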
# Scp1 confirm = Scp-1 (human) inhibition, single-dose confirmed; shares compounds with Scp1 inh; recombinant SCP-1 catalytic domain, phosphate release, malachite green absorbance; inhibition, % at 20 µM; 61% of 2,500 active; AID 540281;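 note: plate controls were DMSO with enzyme for no effect and buffer wells lacking enzyme for full effect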
# MG interference = interferes with malachite green readout, flagging false Scp-1 hits. shares compounds with Scp1 inh. Colorimetric interference counterscreen, malachite green absorbance 630 nm. apparent inhibition (interference), % at 20 µM. 2,500 tested, under 10 active;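 note: compounds added after enzyme reaction finished so only phosphate colour detection is probed; plate controls were DMSO wells with completed Scp-1 reaction for no effect and substrate wells lacking enzyme for full effect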
# Scp-1 Tm shift = validation of human Scp-1 inhibitors by thermal shift binding; shares compounds with Scp1 inh; AID 540329; thermal shift relative to vanadate control, % at 40 µM; Recombinant SCP1, Sypro Orange thermal shift Tm; 25% of 1,500 active;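 active = substances whose mean melting-temperature shift, as a percentage of the reference inhibitor's shift, reaches about 5.3%, limit read from the data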;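 note: 0% = Tm of DMSO wells and 100% = Tm with sodium orthovanadate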
# The depositor's hits bear a star; · = no result shown. Sampled rows, rich in hits. Any-hit rate of the full collection: about 1.9%.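 Rule for the calls, unless noted: active = inhibition of at least 30% at 20 µM; inactive = the rest.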
SMILES,STEP inh,SUMO1-SIM PPI,FAS TE block,Scp1 inh,LMPTP inh,Scp1 confirm,MG interference,Scp-1 Tm shift
COc1ccc(OC)c(CN2C(=O)CSCC2(C)C(=O)NC(C)C)c1 (configuration not stated),·,0.7,·,·,-0.7,·,·,·
Cc1cccc(N(CC(=O)NC2CCCC2)C(=O)c2nsc(Cl)c2Cl)c1C,2.0,0.8,8.8,-2.7,2.3,·,·,·
CCOC(=O)c1nc2sc3c(c2c(=O)[nH]1)CCCC3,4.2,-0.2,-6.6,5.7,0.6,·,·,·
O=C(CCn1c(=S)[nH]c2ccccc2c1=O)Nc1cccc(Cl)c1,-2.5,-7.0,4.4,-5.1,0.0,·,·,·
O=C1CCN(Cc2ccccc2)S(=O)(=O)c2ccccc21,0.8,3.8,0.6,67.8*,1.0,62.6*,-16.2,-20.7
CC(C)(C)c1ccc(OCCNC(=S)Nc2ccccc2)cc1,2.2,0.4,19.5,56.5*,1.9,-16.9,-11.8,·
CCCCN(CCCC)CCNC(=O)CN1C(=O)COc2ccc(S(=O)(=O)N3CCC(C)CC3)cc21,-1.9,-0.6,-1.8,-1.7,0.3,·,·,·
O=C(NC1CCCC1)C(c1ccc(F)cc1)N1CCC(O)(c2ccc(Cl)cc2)CC1 (configuration not stated),·,3.9,·,·,0.6,·,·,·
Cc1csc(NC(=O)c2cc(-c3ccco3)nc3ccccc23)n1,1.1,12.7,-1.9,70.0*,27.9,52.8*,-15.3,10.9*
N#C/C(=C\c1c(N2CCOCC2)nc2ccccn2c1=O)S(=O)(=O)c1ccccc1,3.1,-10.9,11.6,53.8*,0.5,-2.7,-5.7,·
CC1=C/C(=C\C=C(C#N)C#N)N(C)c2ccccc21,7.5,-2.0,3.9,-0.7,20.5,·,·,·
O=C(Cn1c(=O)n(Cc2ccco2)c(=O)c2c3c(sc21)CCCCC3)Nc1ccccc1,5.4,13.9,17.3,74.2*,21.1,43.7*,-28.8,7.9*
CC1=NN(c2ccc(C(=O)O)cc2)C(=O)/C1=C/c1ccc(-c2ccccc2F)o1,4.6,12.0,-2.2,·,-0.1,·,·,·
CC1(C(=O)NS(=O)(=O)c2ccc(C#N)cc2)CCN1C(=O)Cc1ccccc1Cl (configuration not stated),-3.1,2.1,-3.6,·,-0.9,·,·,·
Cc1ccc(N=C2NC(=O)S/C2=C\c2ccco2)cc1,34.6,-3.2,-8.2,97.4*,62.8*,56.9*,-13.1,3.8
O=C(NNS(=O)(=O)c1ccccc1)c1cc2cc3ccccc3nc2s1,1.3,1.3,-0.9,-2.3,-0.3,·,·,·
CCC1(CC)NC(=O)N(CC(=O)OCC(=O)Nc2ccccc2OC(F)F)C1=O,-2.0,3.6,0.2,1.2,-1.9,-11.2,-14.2,·
COc1ccc(CCC(=O)OCC(=O)Nc2ccc3[nH]c(=O)[nH]c3c2)cc1,4.6,11.0,-6.4,-4.7,0.0,·,·,·
CCOC(=O)N1CCN(c2c(NCC3CCCO3)c(=O)c2=O)CC1 (configuration not stated),-1.0,-3.4,2.4,81.8*,0.5,-1.2,-7.3,·
O=C1NC[C@H](CCCCN2CCN(CC3CCCCC3)C(=O)C2=O)N(CCc2ccccc2)C1=O,·,0.5,-7.0,·,-0.3,·,·,·
Cn1cc(SCC(=O)NCc2ccc(F)cc2)c2ccccc21,-2.2,-2.4,-5.5,-6.5,-0.1,·,·,·
Cc1c(C(=O)OCC[N+]2(C)CCCCC2)oc2ccccc12,0.7,-2.7,-11.7,88.8*,-0.5,4.2,-19.1,·
COc1ccc(NC(=O)CSc2nc(-c3ccco3)nc3cc(=O)[nH]n23)cc1Cl,13.9,5.0,-6.0,53.2*,9.1,25.3,-19.7,·
CN(C)C(=O)c1ccc(NC(=O)c2cc(-c3ccco3)nc3ccccc23)cc1,13.0,-12.0,-4.7,65.8*,12.0,58.0*,-4.6,5.0
CCOC(=O)[C@]12CCCC=C1N(Cc1ccco1)C(=O)[C@H](CC(=O)N1CCCC1)C2,·,3.6,-9.9,·,-0.1,·,·,·
SMILES,STEP inh,SUMO1-SIM PPI,FAS TE block,Scp1 inh,LMPTP inh,Scp1 confirm,MG interference,Scp-1 Tm shift
O=C(/C=C/c1ccco1)NCc1ccc(F)cc1,5.9,-5.3,-3.8,10.5,1.4,·,·,·
Cc1cc(C)n2nc(C(=O)OCC(=O)c3cc(C)n(C)c3C)nc2n1,1.4,-0.1,-3.7,52.3*,0.8,57.9*,-14.7,-2.2
Cc1ccc2nc(SCC(=O)N(CC(C)C)c3c(N)n(Cc4ccccc4)c(=O)[nH]c3=O)[nH]c2c1,3.4,-0.1,-1.2,88.3*,0.8,-1.0,-4.0,·
Cc1nn2cnnc2c(C)c1Cc1ccc(Cl)cc1,0.3,-1.9,-3.8,-1.1,0.2,·,·,·
C[C@H](CO)N1C[C@H](C)[C@@H](CN(C)Cc2ccncc2)Oc2c(cccc2N(C)C)C1=O,-2.8,-3.6,-5.8,7.5,-1.1,·,·,·
COc1ccc(NC(=O)CSc2sc3c(O)cc(=O)[nH]c3c2C#N)c(OC)c1,21.0,18.4,1.2,64.4*,55.6*,67.8*,-9.0,7.8*
COc1ccccc1NC(=O)c1nn(-c2ccc(Cl)cc2)ccc1=O,-0.8,-3.9,-9.5,97.5*,4.3,75.8*,-15.6,-15.6
CCOC(=O)c1ccc2c(c1)nc(-c1ccccn1)n2CC,0.4,3.9,2.5,-3.1,-0.7,·,·,·
COc1ccccc1C(=O)NNC1CC(=O)N(c2ccc3c(c2)OCCO3)C1=O (configuration not stated),-2.6,-0.6,-7.7,-4.4,-0.8,-21.5,-15.9,·
COc1ccc(Cc2c(C)nc(N)nc2Cl)cc1,-0.3,1.2,-12.3,5.8,2.0,·,·,·
O=C(Cn1c(=O)n(Cc2ccco2)c(=O)c2c3c(sc21)CCCCC3)c1ccccc1,6.4,7.1,19.4,55.9*,6.8,2.7,-16.4,·
CC(=O)Nc1ccc(N=Cc2nc(-c3ccc(C)cc3)oc2O)cc1,2.5,-13.3,-15.0,76.0*,6.3,16.1,-14.8,·
C=CCN1C(=O)/C(=C2/Sc3ccccc3N2CCCS(=O)(=O)O)SC1=S,10.7,13.2,-1.5,86.5*,5.6,63.9*,-19.7,13.2*
COc1ccc(C(=O)Oc2ccc(/C=N/NC(=O)Cc3ccc([N+](=O)[O-])cc3)cc2)cc1,10.0,0.3,-4.2,90.9*,13.3,-10.9,-13.9,·
C=CCOCCN1C(=O)C2C3C=CC(C2C1=O)C1C2C(=O)N(CCOCC=C)C(=O)C2C31 (configuration not stated),0.1,-0.6,-6.0,60.8*,2.4,71.8*,-9.6,-20.0
COc1ccccc1C(=O)COC(=O)c1cc(=O)[nH]c2ccccc12,0.2,-30.7,-1.1,-4.8,-0.7,·,·,·

# Bioassay records deposited in PubChem BioAssay by Sanford-Burnham Center for Chemical Genomics.
